Activity calls are given as the source filed them. The rule behind the calls is not given here.
How the values were obtained:
[1] = system: Lymphocyte; assay: Cytoprotective activity in human lymphocytes obtained from Leigh's syndrome patient assessed as viable cells at 2.5 uM after 16 hrs by trypan blue exclusion assay; format: functional; conditions: read-out: Activity
Method in brief: (§1)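 Lymphocytes from FRDA or Leigh's syndrome patients, grown in RPMI-1640 with 15% fetal calf serum and 2 mM glutamine, kept in log phase. Test agents at 0.1, 0.5 and 2.5 µM; diethyl maleate (DEM) added to deplete glutathione and induce oxidative stress. Viability expressed relative to untreated cells (100%). Values are mean ± SD/SEM as tabulated.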

[2] = system: Lymphocyte; assay: Inhibition of oxidative stress-induced mitochondrial membrane depolarization in diethyl maleate-treated human lymphocytes obtained from FRDA patient assessed as cells with intact mitochondrial membrane potential pretreated for 16 hrs using TMRM by FACS analysis; format: functional, cell-based
[3] = system: Lymphocyte; assay: Cytoprotective activity in human lymphocytes obtained from Leigh's syndrome patient assessed as viable cells at 0.5 uM after 16 hrs by trypan blue exclusion assay; format: functional; conditions: read-out: Activity; method in brief: as §1
[4] = system: Lymphocyte; assay: Increase in ATP production in CoQ10-deficient lymphocytes (unknown origin) assessed as cellular ATP level at 10 uM after 48 hrs using luciferin-luciferase reaction by bioluminescence assay relative to control; format: functional
Method in brief: (§2)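 CoQ10-deficient lymphocyte line GM17932 grown in glucose-free RPMI 1640 with 25 mM galactose, 2 mM glutamine and 10% dialyzed FBS, forcing oxidative phosphorylation. Incubated with compounds at 5, 10 or 25 µM for 48 h. Total intracellular ATP measured by luciferin–luciferase reaction, expressed as % of untreated control.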

[5] = system: Lymphocyte; assay: Inhibition of ROS generation in diethyl maleate-treated human lymphocytes obtained from FRDA patient compound pretreated at 100 to 500 nM for 16 hrs using DCFH-DA by FACS analysis; format: functional, cell-based
Method in brief: (§3)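 FRDA lymphocytes pretreated with compounds at 100, 250 and 500 nM for 16 h, then given DEM for 80 min to raise ROS. Stained with DCFH-DA for 15 min, then DCF fluorescence read by flow cytometry. Reported as % ROS scavenging; mean ± SEM of three experiments run in duplicate.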

[6] = system: Lymphocyte; assay: Increase in ATP production in CoQ10-deficient lymphocytes (unknown origin) assessed as cellular ATP level at 25 uM after 48 hrs using luciferin-luciferase reaction by bioluminescence assay relative to control; format: functional; method in brief: as §2
[7] = system: Lymphocyte; assay: Cytoprotective activity in human lymphocytes obtained from FRDA patient assessed as viable cells after 16 hrs by trypan blue exclusion assay; format: functional, cell-based; method in brief: as §1
[8] = system: Lymphocyte; assay: Increase in ATP production in CoQ10-deficient lymphocytes (unknown origin) assessed as cellular ATP level at 5 uM after 48 hrs using luciferin-luciferase reaction by bioluminescence assay relative to control; format: functional; method in brief: as §2
[9] = system: Lymphocyte; assay: Cytoprotective activity in human lymphocytes obtained from Leigh's syndrome patient assessed as viable cells after 16 hrs by trypan blue exclusion assay; format: functional, cell-based; method in brief: as §1
[10] = species: Bos taurus; assay: Inhibition of bovine heart mitochondrial NADH oxidase complex I/III/IV assessed as remaining activity by spectrophotometry relative to untreated control
[11] = system: Lymphocyte; assay: Inhibition of oxidative stress-induced mitochondrial membrane depolarization in diethyl maleate-treated human lymphocytes obtained from FRDA patient assessed as cells with intact mitochondrial membrane potential at 500 nM pretreated for 16 hrs using TMRM by FACS analysis (reference value: 95%); format: functional; parameters: scale not given: the % may be the effect or the level left
[12] = system: Lymphocyte; assay: Inhibition of oxidative stress-induced mitochondrial membrane depolarization in diethyl maleate-treated human lymphocytes obtained from FRDA patient assessed as cells with intact mitochondrial membrane potential at 100 nM pretreated for 16 hrs using TMRM by FACS analysis (reference value: 95%); format: functional; parameters: scale not given: the % may be the effect or the level left
[13] = system: Lymphocyte; assay: Cytoprotective activity in human lymphocytes obtained from FRDA patient assessed as viable cells at 0.5 uM after 16 hrs by trypan blue exclusion assay; format: functional; conditions: read-out: Activity; method in brief: as §1
[14] = system: Lymphocyte; assay: Cytoprotective activity in human lymphocytes obtained from FRDA patient assessed as viable cells at 2.5 uM after 16 hrs by trypan blue exclusion assay; format: functional; conditions: read-out: Activity; method in brief: as §1
[15] = system: Lymphocyte; assay: Inhibition of lipid peroxidation in diethyl maleate-treated human lymphocytes obtained from FRDA patient at 100 to 250 nM after 16 hrs using C11-BODIPY581/591 by FACS analysis; format: functional, cell-based
Method in brief: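 FRDA lymphocytes depleted of glutathione with DEM, probed with C11-BODIPY581/591. Green (oxidized) fluorescence read by flow cytometry at 490/510 nm. Median mean fluorescence taken relative to untreated control and converted to % lipid peroxidation scavenging; mean ± SEM, n = 3.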

[16] = system: Lymphocyte; assay: Inhibition of oxidative stress-induced mitochondrial membrane depolarization in diethyl maleate-treated human lymphocytes obtained from FRDA patient assessed as cells with intact mitochondrial membrane potential at 250 nM pretreated for 16 hrs using TMRM by FACS analysis (reference value: 95%); format: functional; parameters: scale not given: the % may be the effect or the level left
[17] = system: Lymphocyte; assay: Cytoprotective activity in human lymphocytes obtained from Leigh's syndrome patient assessed as viable cells at 0.1 uM after 16 hrs by trypan blue exclusion assay; format: functional; conditions: read-out: Activity; method in brief: as §1
[18] = Metabolic stability in bovine liver microsomes at 25 uM after 30 mins by reverse phase HPLC analysis; format: ADME, Bos taurus; conditions: cattle, read-out: Stability
Method in brief: (§4)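 Compounds incubated 30 min with activated bovine liver microsomes. Remaining parent compound quantified by reversed-phase HPLC and expressed as % recovered; mean ± SD.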

[19] = species: Bos taurus; assay: Inhibition of bovine heart mitochondrial NADH oxidase complex I/III/IV assessed as remaining activity at 1 uM by spectrophotometry relative to untreated control
[20] = species: Bos taurus; assay: Inhibition of bovine heart mitochondrial NADH oxidase complex I/III/IV assessed as remaining activity at 5 uM by spectrophotometry relative to untreated control
[21] = species: Bos taurus; assay: Inhibition of bovine heart mitochondrial NADH oxidase complex I/III/IV assessed as remaining activity at 10 uM by spectrophotometry relative to untreated control
[22] = system: Lymphocyte; assay: Cytoprotective activity in human lymphocytes obtained from FRDA patient assessed as viable cells at 0.1 uM after 16 hrs by trypan blue exclusion assay; format: functional; conditions: read-out: Activity; method in brief: as §1
[23] = Drug metabolism in bovine liver microsomes at 25 uM after 30 mins by reverse phase HPLC analysis; format: ADME, Bos taurus; conditions: cattle, read-out: Drug metabolism; method in brief: as §4
[24] = system: Lymphocyte; assay: Inhibition of ROS generation in diethyl maleate-treated human lymphocytes obtained from FRDA patient compound pretreated for 16 hrs using DCFH-DA by FACS analysis; format: functional, cell-based; method in brief: as §3

| SMILES | viability at 2.5 µM [1] [%] | viability at 0.5 µM [3] [%] | Activity [4] [%] | inhibition [5] | Activity [6] [%] | Activity [7] | Activity [8] [%] | Activity [9] | inhibition [10] | Activity [11] [%] | Activity [12] [%] | viability at 0.5 µM [13] [%] | viability at 2.5 µM [14] [%] | inhibition [15] | Activity [16] [%] | viability at 0.1 µM [17] [%] | Activity [19] [%] | Activity [20] [%] | Activity [21] [%] | viability at 0.1 µM [22] [%] | further results |
| --- | --- | --- | --- | --- | --- | --- | --- | --- | --- | --- | --- | --- | --- | --- | --- | --- | --- | --- | --- | --- | --- |
| CCCCCCCCCCc1c(C)c(N(C)C)nc(C)c1O | 86 | 87 | 40 | Active | 2 | Dose-dependent effect | 87 | Dose-dependent effect | Dose-dependent effect | 89 | 60 | 84 | 86 | Active | 78 | 19 | 49 | 35 | 8 | 34 | inhibition [2]: Dose-dependent effect; remaining at 0.5 h, 25 µM [18]: 70% |
| CCCCCCCCCCCCCCCCCCCc1c(C)c(N(C)C)nc(C)c1O | 87 | 8 | 103 | inactive | 86 | Dose-dependent effect | 106 | Dose-dependent effect | Dose-dependent effect | 64 | 23 | 50 | 87 | inactive | 42 | 8 | 98 | 83 | 81 | 20 | remaining at 0.5 h, 25 µM [18]: 50% |
| CCCCCCCCCCc1nc(N(C)C)c(C)c(C)c1O | 79 | 77 | 52 | Active | 13 | Dose-dependent effect | 89 | Dose-dependent effect | Dose-dependent effect | 90 | 65 | 74 | 87 | Active | 82 | 6 | 35 | 28 | 13 | 36 | inhibition [2]: Dose-dependent effect; metabolised at 0.5 h, 25 µM [23]: 25%; remaining at 0.5 h, 25 µM [18]: 70% |
| CCCCCCCCCCCCCCCCCCCc1nc(N(C)C)c(C)c(C)c1O | 66 | 7 | 102 | inactive | 99 | Dose-dependent effect | 102 | Dose-dependent effect | Dose-dependent effect | 65 | 24 | 38 | 76 | inactive | 44 | 4 | 93 | 88 | 85 | 17 | remaining at 0.5 h, 25 µM [18]: 50% |
| CCCCCCCCCCCCCCCCc1nc(N(C)C)c(C)c(C)c1O | 83 | 78 | 79 | Active | 41 | Dose-dependent effect | 100 | Dose-dependent effect | Dose-dependent effect | 92 | 67 | 91 | 92 | Active | 84 | 29 | 98 | 95 | 92 | 80 | inhibition [2]: Dose-dependent effect; metabolised at 0.5 h, 25 µM [23]: 20%; inhibition [24]: Dose-dependent effect; remaining at 0.5 h, 25 µM [18]: 70% |
| CCCCCCCCCCCCCCCCc1c(C)c(N2CCC2)nc(C)c1O | 92 | 95 | 76 | Active | 50 | Dose-dependent effect | 98 | Dose-dependent effect | Dose-dependent effect | 89 | 55 | 79 | 92 | Active | 72 | 18 | 95 | 89 | 79 | 58 | remaining at 0.5 h, 25 µM [18]: 95% |
| CCCCCCCCCCCCCCCCc1nc(N2CCC2)c(C)c(C)c1O | 81 | 82 | 70 | Active | 38 | Dose-dependent effect | 92 | Dose-dependent effect | Dose-dependent effect | 85 | 54 | 70 | 87 | Active | 68 | 13 | 93 | 94 | 95 | 54 | remaining at 0.5 h, 25 µM [18]: 95% |
| Cc1c(N(C)C)nc(CCCCCCCCCCO)c(O)c1C | 74 | 36 | 20 | inactive | 3 | Dose-dependent effect | 50 | Dose-dependent effect | Dose-dependent effect | 50 | 24 | 28 | 87 | inactive | 36 | 20 | 27 | 9 | 6 | 17 | metabolised at 0.5 h, 25 µM [23]: 60% |

From ChEMBL document CHEMBL3352113, “Cytoprotective pyridinol antioxidants as potential therapeutic agents for neurodegenerative and mitochondrial diseases” (Bioorg Med Chem, 2014)
